Measured values from PMC5553283 (Journal of natural products, 2017).

Legend:
[1] = Hydrolysis of the C-15 acetoxy group of AF to AJ; format: physicochemical; details: serum in vitro
[2] = human, microsomes
[3] = test system: murine xenograft models of breast cancer; details: systemic i.p. injection ref 23, 25; cited from earlier work
SCC-4 xenografts = assay: Antitumor efficacy of intratumorally administered taccalonolides; format: in vivo; details: intratumoral
[4] = In vivo pharmacokinetic assessment in mice, plasma LC-MS; details: 300 µg IV, mouse plasma
Outline: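 Female athymic nude mice, 6–7 weeks, got a single 300 µg tail-vein bolus in 100 µL PBS/5% ethanol. Blood was taken by cardiac puncture under CO2 anaesthesia pre-dose, at end of infusion, 0.25, 0.5, 1 and 2 h (3–5 mice/time point). EDTA plasma (1,200 rcf, 10 min), 100 µL extracted into 1 mL cold ethyl acetate. Quantified against 1/X2-weighted linear calibration. Non-compartmental AUC by linear trapezoid, extrapolated to infinity.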

SMILES | hydrolysis of the C-15 acetoxy group [1] | NADPH-free intrinsic clearance ([2]; pH 7.4) [µL/min/mg] | antitumor efficacy on systemic administration [3] | weight loss or other toxicities (SCC-4 xenografts; two 40 µg injections on days 0 and 3) | effect on tumor growth (SCC-4 xenografts; 20 µg total dose) | effect on tumor growth (SCC-4 xenografts; 80 µg total dose, over the course of the trial) | drug in the plasma 120 min after injection [4] | rate of clearance (microsomal intrinsic clearance) [2] | NADPH-dependent intrinsic clearance ([2]; pH 7.4) [µL/min/mg]
CC(=O)O[C@@H]1[C@H]2[C@H]3[C@H]([C@H](OC(C)=O)[C@H](OC(C)=O)[C@]2(C)[C@H]2[C@H](C)[C@H]4O[C@]45OC(=O)[C@@](C)(O)[C@]5(C)[C@H]12)[C@]1(C)[C@H](C[C@@H]2O[C@@H]2[C@@H]1OC(C)=O)C(=O)[C@@H]3O [taccalonolide AF] | observed | 0 | demonstrated antitumor efficacy | no associated weight loss or other toxicities | – | – | – | – | –
CC(=O)O[C@H]1[C@H]2[C@H]([C@@H]3[C@@H](O)[C@@H]4[C@H]([C@H](C)[C@H]5O[C@]56OC(=O)[C@@](C)(O)[C@]46C)[C@@]3(C)[C@H]1OC(C)=O)[C@@H](O)C(=O)[C@H]1C[C@@H]3O[C@@H]3[C@H](OC(C)=O)[C@]21C [taccalonolide AJ] | – | – | no evidence of antitumor efficacy | – | no inhibition of tumor growth | robust and prolonged inhibition of tumor growth | no drug detectable | – | –
CC(=O)CC(c1ccccc1)c1c(O)c2ccccc2oc1=O (centres unmarked) [warfarin] | – | 0 | – | – | – | – | – | no clearance | 0
